For test [1], the species on record is Homo sapiens. Put plainly: In vitro potency against polymorphonuclear leukocyte (PMNL) chemokinesis. Type of test: functional. The essentials:
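PMNL chemokinesis run over half-log concentration steps based on the binding Ki; EC50 obtained by least-squares regression as the concentration giving 50% of that peptide's own maximal response.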

The species entered for test [2] is Homo sapiens. Put plainly: In vitro agonist efficacy against polymorphonuclear leukocyte (PMNL) chemokinesis. Set-up: concentration or dose not given beside the values.
In test [3] the target is T1, C5a anaphylatoxin chemotactic receptor 1 (Homo sapiens, UniProt P21730).
T1 sequence (P21730 whole entry): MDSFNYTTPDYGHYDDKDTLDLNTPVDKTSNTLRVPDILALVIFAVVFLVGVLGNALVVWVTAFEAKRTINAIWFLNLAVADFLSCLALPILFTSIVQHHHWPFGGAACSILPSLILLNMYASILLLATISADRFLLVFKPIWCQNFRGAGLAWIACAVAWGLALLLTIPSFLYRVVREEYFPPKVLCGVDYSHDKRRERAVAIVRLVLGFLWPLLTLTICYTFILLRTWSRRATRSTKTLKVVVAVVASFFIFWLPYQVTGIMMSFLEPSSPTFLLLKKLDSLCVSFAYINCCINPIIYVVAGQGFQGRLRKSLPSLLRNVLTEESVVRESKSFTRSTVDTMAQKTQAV
Put plainly: Inhibitory activity against [125I]-rC5a binding to C5a anaphylatoxin chemotactic receptor in human polymorphonuclear leukocyte (PMNL) membranes. An outline of the steps:
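Competition binding on human PMNL membrane fragments, peptides displacing ¹²⁵I-labelled recombinant C5a. Inhibition binding data converted to apparent dissociation constant (Ki) by the Cheng–Prusoff method.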

The test system of test [4] is Cavia porcellus. Put plainly: In vivo potency by its ability to cause evans blue dye leakage as a marker of increased vascular permeability when injected intradermally in guinea pig. Type of test: functional, organism-based.
Test [5] concerns Cavia porcellus. Put plainly: In vivo agonist efficacy by its ability to cause evans blue dye leakage as a marker of increased vascular permeability when injected intradermally in guinea pig. Type of test: functional. Set-up: concentration or dose not given beside the values. An outline of the steps: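 Guinea pig, intradermal injection of peptide at a single high concentration; Evans blue dye leakage read as vascular permeability increase, compared with the maximal response to a control rC5a injection included in each test group.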

Square brackets hold non-standard residues; d marks the D form. Peptide text beside a SMILES is read from it. * marks the point of attachment. His(τ-Me) = Cn1cnc(C[C@H](N)C(=O)O)c1; His(π-Me) = Cn1cncc1C[C@H](N)C(=O)O; Hydrocinnamoyl = O=C(CCc1ccccc1)*; hPhe = N[C@@H](CCc1ccccc1)C(=O)O; Cha = N[C@@H](CC1CCCCC1)C(=O)O; Phg = N[C@H](C(=O)O)c1ccccc1

Turning to `CSCC[C@H](NC(=O)[C@H](CC(=O)O)NC(=O)[C@H](CCCCN)NC(=O)[C@@H](N)CC1CCCCC1)C(=O)N[C@@H](CCC(N)=O)C(=O)N[C@@H](CC(C)C)C(=O)NCC(=O)N[C@@H](CCCN=C(N)N)C(=O)O` (H-[Cha]KDMQLGR-OH) [listing 1 of 2 here], it took 3 µM to reach a half-maximal effect in test [1] (EC50).

On to H-HKDMQLGR-OH, for which the Activity in test [2] is recorded as 129%. Also, the EC50 (commonly the concentration giving half of the maximal effect) in test [1] was 110 µM.

In test [1], Ac-FKDMQLGR-OH [listing 1 of 2 here] yielded an EC50 of 0.44 µM. Further, the Ki – broadly, the equilibrium dissociation constant of an inhibitor or competing ligand from its target – in test [3] stood at 0.2 µM.

Take H-LRANISFKDMQLGR-OH: the Activity in test [2] is recorded as 133%; in test [5], 116%. For the same compound, the EC50 in test [1] was 1.6 µM; in test [4], below 300 µM. In test [3], the affinity corresponds to a Ki of 0.81 µM.

`CSCC[C@H](NC(=O)[C@H](CC(=O)O)NC(=O)[C@H](CCCCN)NC(=O)[C@@H](N)c1ccccc1)C(=O)N[C@@H](CCC(N)=O)C(=O)N[C@@H](CC(C)C)C(=O)NCC(=O)N[C@@H](CCCN=C(N)N)C(=O)O` (H-[Phg]KDMQLGR-OH) [listing 1 of 2 here] showed an Activity in test [2] of 72%.

Regarding `CSCC[C@H](NC(=O)[C@H](CC(=O)O)NC(=O)[C@H](CCCCN)NC(=O)CCc1ccccc1)C(=O)N[C@@H](CCC(N)=O)C(=O)N[C@@H](CC(C)C)C(=O)NCC(=O)N[C@@H](CCCNC(=N)N)C(=O)O` (Hydrocinnamoyl-KDMQLGR-OH), in test [3], the Ki amounted to 4.4 µM.

`CSCC[C@H](NC(=O)[C@H](CC(=O)O)NC(=O)[C@H](CCCCN)NC(=O)[C@H](N)Cc1cccs1)C(=O)N[C@@H](CCC(N)=O)C(=O)N[C@@H](CC(C)C)C(=O)NCC(=O)N[C@@H](CCCN=C(N)N)C(=O)O`: in test [5], the Activity turned out to be 85%.

Take `CSCC[C@H](NC(=O)[C@H](CC(=O)O)NC(=O)[C@H](CCCCN)NC(=O)CCc1ccccc1)C(=O)N[C@@H](CCC(N)=O)C(=O)N[C@@H](CC(C)C)C(=O)NCC(=O)N[C@@H](CCCN=C(N)N)C(=O)O` (Hydrocinnamoyl-KDMQLGR-OH): in test [2], the Activity amounted to 84%. Also, it took 0.8 µM to reach a half-maximal effect in test [1] (EC50).

In test [2], `CSCC[C@H](NC(=O)[C@H](CC(=O)O)NC(=O)[C@H](CCCCN)NC(=O)[C@@H](N)Cc1cncn1C)C(=O)N[C@@H](CCC(N)=O)C(=O)N[C@@H](CC(C)C)C(=O)NCC(=O)N[C@@H](CCCN=C(N)N)C(=O)O` (H-[His(π-Me)]KDMQLGR-OH) yielded an Activity of 88%. Further, the EC50 in test [1] amounted to 110 µM. This compound also displayed a Ki in test [3] of 180 µM.

`CSCC[C@H](NC(=O)[C@H](CC(=O)O)NC(=O)[C@H](CCCCN)NC(=O)[C@@H](N)CCc1ccccc1)C(=O)N[C@@H](CCC(N)=O)C(=O)N[C@@H](CC(C)C)C(=O)NCC(=O)N[C@@H](CCCNC(=N)N)C(=O)O` (H-[hPhe]KDMQLGR-OH) gave a Ki in test [3] of 36 µM.

In test [2], `CSCC[C@H](NC(=O)[C@H](CC(=O)O)NC(=O)[C@H](CCCCN)NC(=O)[C@@H](N)Cc1cn(C)cn1)C(=O)N[C@@H](CCC(N)=O)C(=O)N[C@@H](CC(C)C)C(=O)NCC(=O)N[C@@H](CCCNC(=N)N)C(=O)O` (H-[His(τ-Me)]KDMQLGR-OH) [listing 1 of 2 here] returned an Activity of 90%.

The compound `CSCC[C@H](NC(=O)[C@H](CC(=O)O)NC(=O)[C@H](CCCCN)NC(=O)[C@@H](N)Cc1cccs1)C(=O)N[C@@H](CCC(N)=O)C(=O)N[C@@H](CC(C)C)C(=O)NCC(=O)N[C@@H](CCCN=C(N)N)C(=O)O` [listing 1 of 2 here] returned an Activity in test [2] of 142%.

With `CSCC[C@H](NC(=O)[C@H](CC(=O)O)NC(=O)[C@H](CCCCN)NC(=O)[C@@H](N)CC1CCCCC1)C(=O)N[C@@H](CCC(N)=O)C(=O)N[C@@H](CC(C)C)C(=O)NCC(=O)N[C@@H](CCCN=C(N)N)C(=O)O` (H-[Cha]KDMQLGR-OH) [listing 2 of 2 here], the Activity in test [2] was found to be 154%.

`CSCC[C@H](NC(=O)[C@H](CC(=O)O)NC(=O)[C@H](CCCCN)NC(=O)[C@@H](N)c1ccccc1)C(=O)N[C@@H](CCC(N)=O)C(=O)N[C@@H](CC(C)C)C(=O)NCC(=O)N[C@@H](CCCN=C(N)N)C(=O)O` (H-[Phg]KDMQLGR-OH) [listing 2 of 2 here] came in with an EC50 in test [1] of 10 µM. In test [3], this compound came in with a Ki of 31 µM.

As to `CSCC[C@H](NC(=O)[C@H](CC(=O)O)NC(=O)[C@H](CCCCN)NC(=O)[C@@H](N)CCc1ccccc1)C(=O)N[C@@H](CCC(N)=O)C(=O)N[C@@H](CC(C)C)C(=O)NCC(=O)N[C@@H](CCCN=C(N)N)C(=O)O` (H-[hPhe]KDMQLGR-OH), the Activity in test [2] came out at 162%. In test [1], this compound had an EC50 of 15 µM.

In test [1], `CSCC[C@H](NC(=O)[C@H](CC(=O)O)NC(=O)[C@H](CCCCN)NC(=O)[C@@H](N)Cc1cn(C)cn1)C(=O)N[C@@H](CCC(N)=O)C(=O)N[C@@H](CC(C)C)C(=O)NCC(=O)N[C@@H](CCCNC(=N)N)C(=O)O` (H-[His(τ-Me)]KDMQLGR-OH) [listing 2 of 2 here] displayed an EC50 of 17 µM. The Ki in test [3] amounted to 58 µM.

For the compound `CSCC[C@H](NC(=O)[C@H](CC(=O)O)NC(=O)[C@H](CCCCN)NC(=O)[C@H](N)Cc1ccccc1)C(=O)N[C@@H](CCC(N)=O)C(=O)N[C@@H](CC(C)C)C(=O)NCC(=O)N[C@@H](CCCN=C(N)N)C(=O)O`, the Activity in test [2] came to 70%. This compound gave an EC50 in test [1] of 80 µM. Also, in test [3], the Ki was determined as 79 µM.

As to `CSCC[C@H](NC(=O)[C@H](CC(=O)O)NC(=O)[C@H](CCCCN)NC(=O)[C@@H](N)Cc1ccccc1)C(=O)N[C@@H](CCC(N)=O)C(=O)N[C@@H](CC(C)C)C(=O)NCC(=O)N[C@@H](CCCN=C(N)N)C(=O)O`, the Activity in test [2] is reported as 132%; in test [5], 60%. Besides, the EC50 in test [1] was 0.46 µM; in test [4], below 1000 µM. Besides, the Ki in test [3] was determined as 0.26 µM.

In test [3], `CSCC[C@H](NC(=O)[C@H](CC(=O)O)NC(=O)[C@H](CCCCN)NC(=O)[C@@H](N)Cc1cccs1)C(=O)N[C@@H](CCC(N)=O)C(=O)N[C@@H](CC(C)C)C(=O)NCC(=O)N[C@@H](CCCNC(=N)N)C(=O)O` returned a Ki of 2.1 µM.

As to H-ISFKDMQLGR-OH, the Activity in test [2] is 76%; in test [5], 54%. Further, the EC50 was 0.72 µM in test [1] and below 100 µM in test [4].

Consider `CSCC[C@H](NC(=O)[C@H](CC(=O)O)NC(=O)[C@H](CCCCN)NC(=O)[C@@H](N)Cc1cccs1)C(=O)N[C@@H](CCC(N)=O)C(=O)N[C@@H](CC(C)C)C(=O)NCC(=O)N[C@@H](CCCN=C(N)N)C(=O)O` [listing 2 of 2 here], for which the EC50 in test [1] was 0.53 µM; in test [4], below 1000 µM.

`CSCC[C@H](NC(=O)[C@H](CC(=O)O)NC(=O)[C@H](CCCCN)NC(=O)[C@@H](N)CC1CCCCC1)C(=O)N[C@@H](CCC(N)=O)C(=O)N[C@@H](CC(C)C)C(=O)NCC(=O)N[C@@H](CCCNC(=N)N)C(=O)O` (H-[Cha]KDMQLGR-OH) showed a Ki in test [3] of 13 µM.

Ac-FKDMQLGR-OH [listing 2 of 2 here] had an Activity in test [2] of 76%.

H-ANISFKDMQLGR-OH: the Activity is listed as 85% in test [2] and 69% in test [5]. In addition, the figures for the EC50 in test [1] and in test [4] were 0.25 µM and below 100 µM, respectively.

The values above are taken from ChEMBL document CHEMBL1126196, “Improvements in the minimum binding sequence of C5a: examination of His-67” (J Med Chem, 1992).
